# Screening results (PubChem BioAssay)
# Sampled rows, rich in hits. Any-hit rate of the full collection: about 3%.
# Apaf-1 inh = inhibitors of human Apaf-1 apoptosome; O14727; hit rate 0.71% among 330,000; inhibition, % at 20 µM; reconstituted apoptosome caspase-3 activity, DEVD-Rh110 fluorescence; active = inhibition of at least 40% at 20 µM
#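 Material: reconstituted apoptosome with Apaf-1, cytochrome c, caspase-9, procaspase-3, dATP; medium: pH 7.5 Hepes buffer with CHAPS, BSA, DTT; also added: cytochrome c and DEVD-Rh110 substrate; timing: 30 min plus 50 min, RT; signal: Rh110 fluorescence intensity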
# SENP8 block-1 = SENP8 protease inhibition. Q96LD8. purified SENP8, Z-RLRGG-aminoluciferin cleavage, luminescence. inhibition, % at 10 µM. hit rate 1.2% among 330,000; in the data active = inhibition above about 50%
# Target sequence (Q96LD8 whole entry, looked up): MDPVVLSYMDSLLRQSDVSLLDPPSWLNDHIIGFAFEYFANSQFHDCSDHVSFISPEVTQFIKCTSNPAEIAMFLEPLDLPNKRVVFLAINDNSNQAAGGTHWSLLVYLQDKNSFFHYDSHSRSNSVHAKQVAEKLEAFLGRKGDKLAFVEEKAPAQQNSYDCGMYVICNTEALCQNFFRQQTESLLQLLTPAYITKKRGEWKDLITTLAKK
# SENP7 inh = SENP7 protease inhibition; hit rate 1.5% among 330,000; recombinant SENP7, Z-RLRGG-aminoluciferin luminescence, 40 min; inhibition, % at 5 µM; Q9BQF6;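 active = inhibition above about 50% at the single test dose, limit read from the data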
# SENP6 inh = SENP6 protease inhibition | Q9GZR1 | Recombinant SENP6 catalytic domain, aminoluciferin luminescence | inhibition, % at 10 µM | hit rate 1.8% among 330,000;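 active = inhibition above about 50% at the single tested dose, limit read from the data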
# UBC13 polyUb = blocks human UBC13 polyubiquitin chain formation; TR-FRET; inhibition, % at 20 µM; hit rate 0.47% among 330,000; AID 485273; in the data active = inhibition above about 45%, passing the limit was not always enough
# Target sequence (P61088 whole entry, looked up): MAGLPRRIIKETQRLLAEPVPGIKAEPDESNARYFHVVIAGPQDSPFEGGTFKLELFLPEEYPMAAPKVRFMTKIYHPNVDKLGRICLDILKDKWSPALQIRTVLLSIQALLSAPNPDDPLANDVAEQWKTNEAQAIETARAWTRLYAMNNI
# SENP8 block-2 = SENP8 (human) protease inhibition. Q96LD8. recombinant SENP8, Nedd8 substrate fluorescence. inhibition, % at 20 µM. hit rate 0.64% among 360,000. AID 602440; in the data active = inhibition mostly above about 40%, no sharp cut-off; inactive = mostly below about 27%
# SENP8 confirm = human SENP8 inhibition, confirmed; AID 488912; Recombinant SENP8, Z-RLRGG-aminoluciferin luminescence, 60 min; shares compounds with SENP7 inh; inhibition, % at 12.5 µM; hit rate 40% among 6,200;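 active = mean inhibition across replicates above about 50%, limit read from the data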
# SENP6 confirm = human SENP6 inhibition, confirmed. shares compounds with SENP7 inh. recombinant SENP6, Z-RLRGG-aminoluciferin luminescence. inhibition, % at 12.5 µM. hit rate 58% among 6,200
# SENP7 conf = human SENP7 inhibition, confirmed; AID 488917; shares compounds with SENP7 inh; hit rate 69% among 6,200; inhibition, % at 12.5 µM; recombinant SENP7, Z-RLRGG-aminoluciferin luminescence, 40 min
# Casp3 SENP sel = selectivity test for SENP inhibitors: human caspase-3 inhibition; shares compounds with SENP7 inh; purified caspase-3, Z-DEVD-aminoluciferin luminescence, 60 min; inhibition, % at 12.5 µM; hit rate 60% among 6,200;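 active = mean inhibition above about 50%, limit read from the data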
# Target sequence (P42574 28-227 limits assumed): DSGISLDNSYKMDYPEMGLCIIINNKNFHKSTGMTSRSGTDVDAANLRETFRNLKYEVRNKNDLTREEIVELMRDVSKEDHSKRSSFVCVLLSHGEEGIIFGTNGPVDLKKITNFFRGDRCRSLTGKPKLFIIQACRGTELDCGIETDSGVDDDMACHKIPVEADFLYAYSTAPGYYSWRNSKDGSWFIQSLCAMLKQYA
# Luc interf = counter-screen for SENP inhibitors: luminescence interference | shares compounds with SENP7 inh | Pre-incubated SENP8/Z-RLRGG-aminoluciferin, luciferase luminescence interference | inhibition, % at 12.5 µM | hit rate 39% among 6,200;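 active = mean inhibition above about 50% when retested at one dose, limit read from the data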
# Hits are given with their value; i = inactive; nt = not tested or not shown.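 The calls were made as follows, unless noted: active = mean inhibition above about 50% in the one-dose retest (limit read from the data); inactive = the rest.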
SMILES,Apaf-1 inh,SENP8 block-1,SENP7 inh,SENP6 inh,UBC13 polyUb,SENP8 block-2,others
N/C(=N\N=C\c1ccc(O)cc1O)N[N+](=O)[O-],i,51,52,i,i,i,SENP8 confirm=61;SENP6 confirm=60;SENP7 conf=86;Casp3 SENP sel=88;Luc interf=68
O=C1CC2OCC=C3CN4CCC56c7ccccc7N1C5C2C3CC46O (centres undefined),nt,nt,nt,nt,nt,i,
CNC(=O)Oc1ccc(-c2cn3cc(C)ccc3n2)cc1,i,66.6,79.3,81.0,i,i,
COC1CC2C=C(C)C=CC=CC(=O)NC(c3ccccc3)CC=CCCC(O)CC(=O)C2=C1O (centres undefined),nt,nt,nt,nt,nt,i,
CCCC(=O)Nc1ccc(N2CCN(CC)CC2)c(Cl)c1,i,i,i,i,i,i,
CN(C)C(=O)Oc1ccc(-c2cn3cc(Cl)ccc3n2)cc1,i,91,94,i,i,i,SENP8 confirm=i;SENP6 confirm=93;SENP7 conf=102;Casp3 SENP sel=97;Luc interf=i
CC1Oc2cc3c(-c4c(O)cc(O)c5c(O)c6c(cc45)OC(C)C(C)C6=O)c(O)cc(O)c3c(O)c2C(=O)C1C (centres undefined),i,i,i,i,i,89.1,
CC(NCc1ccc(Cl)c(Cl)c1)C(O)c1ccccc1 (centres undefined),i,i,i,i,i,i,
CCCCCn1cc(C(=O)C(=O)N2CCOCC2)c2ccccc21,i,i,i,i,i,i,
COC(=O)C1=C(c2ccc(OC(F)(F)F)cc2)C[C@@H]2CC[C@H]1N2C(=O)N1CCCCC1,i,i,i,i,i,i,
Nc1ccccc1C(=O)OCC(=O)c1ccc2c(c1)OCCO2,i,94.8,98.5,95.4,i,i,
C=CCNC(=O)c1c(N)n(CCN2CCOCC2)c2nc3ccccc3nc12,i,i,i,i,i,i,
Fc1cccc(F)c1-c1nc(-c2ccc(Cl)cc2)no1,i,65,61,71,i,i,SENP8 confirm=i;SENP6 confirm=66;SENP7 conf=63;Casp3 SENP sel=i;Luc interf=i
COC(=O)C1C=C2c3cccc4[nH]cc(c34)CC2N(C)C1 (centres undefined),55.8,i,i,54.1,i,nt,
COC(=O)C1=C(c2ccc3ccccc3c2)C[C@@H]2CC[C@H]1N2C(=O)N1CCCCC1,i,i,i,i,i,i,
Cc1cc(N=Nc2ccccc2C)ccc1N,i,76,86,90,i,55,SENP8 confirm=81;SENP6 confirm=82;SENP7 conf=96;Casp3 SENP sel=i;Luc interf=86
CCOC(=O)c1c(N)n(CCCOC(=O)c2ccco2)c2nc3ccccc3nc12,43,i,i,i,i,i,
C=CCC1(Cc2ccsc2)C(=O)NC(=O)NC1=O,nt,nt,nt,nt,nt,i,
Nc1c(C(=O)NC2CCCC2)c2nc3ccccc3nc2n1CC1CCCO1 (centres undefined),94.4,93.1,90.4,92.1,i,i,
CCn1nc(-c2ccccc2)nc2c(=O)n(C)c(=O)nc1-2,97.8,91.8,96.2,88.9,i,i,
CC(C)OC(=O)c1c(N)n(Cc2ccco2)c2nc3ccccc3nc12,i,i,i,i,i,i,
O=C(c1cc2c(s1)-c1ccccc1OC2)N1CCC2(CC1)OCCO2,i,70,84,84,i,i,SENP8 confirm=75;SENP6 confirm=75;SENP7 conf=94;Casp3 SENP sel=84;Luc interf=80
COc1ccc(-c2cc(=Nc3ccccc3)c3cc(C)ccc3o2)cc1,i,i,68,69,i,i,SENP8 confirm=i;SENP6 confirm=i;SENP7 conf=i;Casp3 SENP sel=i;Luc interf=i
COC(=O)c1c(N)n(Cc2ccc(OC)cc2)c2nc3ccccc3nc12,i,i,i,i,i,i,
CCCOC(=O)c1ccc(-[n+]2c(-c3ccccc3)cc(-c3ccccc3)cc2-c2ccccc2)cc1,47,i,i,i,i,i,
SMILES,Apaf-1 inh,SENP8 block-1,SENP7 inh,SENP6 inh,UBC13 polyUb,SENP8 block-2,others
Nc1ccccc1C(=O)OCCc1ccccc1,i,73,75,76,i,i,SENP8 confirm=69;SENP6 confirm=75;SENP7 conf=92;Casp3 SENP sel=60;Luc interf=67
CN(Cc1cccc(-c2ccncc2)c1)C(=O)Oc1ccccc1Cc1ccccc1,nt,nt,nt,nt,nt,i,
CC1=C(N2CC2)C(=O)C(CO)=C(N2CC2)C1=O,nt,nt,nt,nt,nt,63,
O=C(Nc1ccc(Cl)cc1)Nc1nccs1,i,i,52,68,i,i,SENP8 confirm=50;SENP6 confirm=50;SENP7 conf=77;Casp3 SENP sel=i;Luc interf=i
O=C(Nc1ccccc1)c1c(O)[nH]c(=S)[nH]c1=O,i,52,61,63,i,i,SENP8 confirm=62;SENP6 confirm=54;SENP7 conf=88;Casp3 SENP sel=82;Luc interf=60
COc1ccc(-c2cc(=NCCC(=O)O)c3cc(C)ccc3o2)cc1,nt,nt,nt,nt,nt,i,
CN1CCN(c2ccc(S(C)(=O)=O)cc2[N+](=O)[O-])CC1,i,i,i,i,i,i,
C[N+]1(C)C2CC[C@H]1CC(OC(=O)C(CO)c1ccccc1)C2 (some centres undefined),i,i,i,i,i,i,
Nc1c(C(=O)NCc2ccco2)c2nc3ccccc3nc2n1CCN1CCCCC1,i,i,i,i,i,i,
O=c1c2ccccc2[se]n1-c1ccccc1,i,61,58,72,i,i,
COC(=O)Cn1cc(C=C2C(=O)NC(=O)NC2=O)c2ccccc21,i,i,i,i,i,i,
COc1ccc(NC2Oc3cc4c(cc3C(c3cc(OC)c(OC)c(OC)c3)C2C)OCO4)cc1 (centres undefined),nt,nt,nt,nt,nt,52.4,
COc1cccc(N2C(=O)NC(=O)/C(=C/c3ccc([N+](=O)[O-])s3)C2=O)c1,i,i,i,i,i,48,
C[n+]1c2ccccc2nc2ccc(NCCO)cc21,94,71,i,81,i,90,
Nc1c(C(=O)NCc2ccco2)c2nc3ccccc3nc2n1Cc1ccccc1,i,i,i,i,i,i,
CC1CCN(S(=O)(=O)c2ccc(NN=C(C#N)C#N)cc2)CC1,i,i,i,i,i,nt,
Cc1ccc2c(c1N)C(=O)c1ccccc1C2=O,i,63,62,65,i,i,SENP8 confirm=i;SENP6 confirm=i;SENP7 conf=50;Casp3 SENP sel=i;Luc interf=i
COC1C(C)OC(OC2CC(C)(O)Cc3cc4c(c(O)c32)C(=O)c2c(O)cc3c(c2C4=O)OC2OC3(C)C(O)C(N(C)C)C2O)C(OC)C1(C)OC (centres undefined),nt,nt,nt,nt,nt,41,
